Experimental data as given in ChEMBL document CHEMBL1151206, “Glycosidase-inhibiting pyrrolidines and pyrrolizidines with a long side chain in Scilla peruviana” (J Nat Prod, 2004).

Legend:
[1] = Inhibition of almond beta-glucosidase by spectrophotometry; parameters: species or system Prunus dulcis
How it was run: (§1)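 Commercial enzyme assayed with the matching p-nitrophenyl glycoside (2 mM) in a 1 mL reaction, at pH 5.0 for the C. saccharolyticum and almond beta-glucosidases, pH 6.8 for bovine liver beta-galactosidase and pH 6.8 for yeast alpha-glucosidase. The reaction was stopped with 2 mL of 400 mM Na2CO3 and released p-nitrophenol was read at 400 nm. IC50 was determined.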

[2] = Inhibition of yeast alpha-glucosidase by spectrophotometry; parameters: species or system Saccharomyces cerevisiae; how it was run: as §1
Oryza sativa = assay: Inhibition of rice alpha-glucosidase at 1000 uM by spectrophotometry
[3] = molecular target: T1, Lysosomal acid glucosylceramidase (Homo sapiens) (UniProt P04062); assay: Inhibition of human placental beta-glucocerebrosidase at 1000 uM by spectrophotometry
T1 sequence (whole entry): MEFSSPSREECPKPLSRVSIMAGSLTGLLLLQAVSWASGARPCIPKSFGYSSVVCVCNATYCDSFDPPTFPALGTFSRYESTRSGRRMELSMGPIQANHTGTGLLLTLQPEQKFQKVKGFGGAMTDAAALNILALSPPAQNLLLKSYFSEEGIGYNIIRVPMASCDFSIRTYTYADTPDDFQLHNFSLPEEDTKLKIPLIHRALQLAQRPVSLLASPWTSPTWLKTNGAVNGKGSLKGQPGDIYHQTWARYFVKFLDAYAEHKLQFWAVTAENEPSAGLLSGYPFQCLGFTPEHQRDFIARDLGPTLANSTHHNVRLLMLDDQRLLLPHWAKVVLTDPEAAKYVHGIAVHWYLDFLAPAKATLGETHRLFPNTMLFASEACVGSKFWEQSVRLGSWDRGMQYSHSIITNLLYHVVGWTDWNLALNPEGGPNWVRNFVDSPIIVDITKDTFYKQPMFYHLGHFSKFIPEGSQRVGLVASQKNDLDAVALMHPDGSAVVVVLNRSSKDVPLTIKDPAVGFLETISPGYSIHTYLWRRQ

Rattus norvegicus [4] = species on record: Rattus norvegicus; assay: Inhibition of rat epididymis beta-galactosidase at 1000 uM by spectrophotometry
How it was run: (§2)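 Enzyme source was rat epididymal fluid purified from epididymis, assayed at pH 5.2 with 2 mM of the relevant p-nitrophenyl glycoside in a 1 mL reaction. The reaction was stopped with 2 mL of 400 mM Na2CO3 and p-nitrophenol was measured at 400 nm.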

[5] = molecular target: T2, Beta-galactosidase (Bos taurus) (UniProt Q58D55); assay: Inhibition of bovine liver beta-galactosidase at 1000 uM by spectrophotometry
T2 sequence (whole entry): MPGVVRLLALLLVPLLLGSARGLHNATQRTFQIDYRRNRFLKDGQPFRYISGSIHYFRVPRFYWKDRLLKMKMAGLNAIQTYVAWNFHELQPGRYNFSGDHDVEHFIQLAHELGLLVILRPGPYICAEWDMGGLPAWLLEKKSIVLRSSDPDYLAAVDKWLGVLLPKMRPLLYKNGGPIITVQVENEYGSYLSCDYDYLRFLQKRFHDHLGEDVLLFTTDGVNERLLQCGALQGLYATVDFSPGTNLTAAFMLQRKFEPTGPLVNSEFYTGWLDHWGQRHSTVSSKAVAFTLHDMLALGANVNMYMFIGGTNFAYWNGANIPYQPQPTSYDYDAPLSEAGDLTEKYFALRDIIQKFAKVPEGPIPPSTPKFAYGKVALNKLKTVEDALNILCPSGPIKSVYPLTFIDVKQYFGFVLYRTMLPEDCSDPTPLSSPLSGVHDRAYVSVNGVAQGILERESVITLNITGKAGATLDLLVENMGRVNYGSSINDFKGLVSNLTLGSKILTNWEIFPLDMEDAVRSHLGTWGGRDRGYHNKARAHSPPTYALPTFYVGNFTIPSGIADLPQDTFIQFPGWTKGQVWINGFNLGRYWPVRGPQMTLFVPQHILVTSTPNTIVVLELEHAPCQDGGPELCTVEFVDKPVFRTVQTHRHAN

[6] = Inhibition of Caldocellum saccharolyticum beta-glucosidase by spectrophotometry; parameters: species or system Caldicellulosiruptor saccharolyticus; how it was run: as §1
[7] = molecular target: Alpha-galactosidase (Coffea arabica) (UniProt Q42656); assay: Inhibition of coffee bean alpha-galactosidase at 1000 uM by spectrophotometry
How it was run: (§3)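 Commercial enzymes (P. decumbens alpha-L-rhamnosidase at pH 4.5, bovine epididymis alpha-L-fucosidase at pH 5.5, coffee bean alpha-galactosidase at pH 6.5) were incubated with 2 mM p-nitrophenyl glycoside in a 1 mL reaction. The reaction was stopped with 2 mL of 400 mM Na2CO3 and p-nitrophenol was read at 400 nm.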

Penicillium decumbens = assay: Inhibition of Penicillium decumbens alpha-L-rhamnosidase at 1000 uM by spectrophotometry; how it was run: as §3
[8] = molecular target: T3, Beta-mannosidase (Rattus norvegicus) (UniProt Q4FZV0); assay: Inhibition of rat epididymis beta-mannosidase at 1000 uM by spectrophotometry
T3 sequence (whole entry): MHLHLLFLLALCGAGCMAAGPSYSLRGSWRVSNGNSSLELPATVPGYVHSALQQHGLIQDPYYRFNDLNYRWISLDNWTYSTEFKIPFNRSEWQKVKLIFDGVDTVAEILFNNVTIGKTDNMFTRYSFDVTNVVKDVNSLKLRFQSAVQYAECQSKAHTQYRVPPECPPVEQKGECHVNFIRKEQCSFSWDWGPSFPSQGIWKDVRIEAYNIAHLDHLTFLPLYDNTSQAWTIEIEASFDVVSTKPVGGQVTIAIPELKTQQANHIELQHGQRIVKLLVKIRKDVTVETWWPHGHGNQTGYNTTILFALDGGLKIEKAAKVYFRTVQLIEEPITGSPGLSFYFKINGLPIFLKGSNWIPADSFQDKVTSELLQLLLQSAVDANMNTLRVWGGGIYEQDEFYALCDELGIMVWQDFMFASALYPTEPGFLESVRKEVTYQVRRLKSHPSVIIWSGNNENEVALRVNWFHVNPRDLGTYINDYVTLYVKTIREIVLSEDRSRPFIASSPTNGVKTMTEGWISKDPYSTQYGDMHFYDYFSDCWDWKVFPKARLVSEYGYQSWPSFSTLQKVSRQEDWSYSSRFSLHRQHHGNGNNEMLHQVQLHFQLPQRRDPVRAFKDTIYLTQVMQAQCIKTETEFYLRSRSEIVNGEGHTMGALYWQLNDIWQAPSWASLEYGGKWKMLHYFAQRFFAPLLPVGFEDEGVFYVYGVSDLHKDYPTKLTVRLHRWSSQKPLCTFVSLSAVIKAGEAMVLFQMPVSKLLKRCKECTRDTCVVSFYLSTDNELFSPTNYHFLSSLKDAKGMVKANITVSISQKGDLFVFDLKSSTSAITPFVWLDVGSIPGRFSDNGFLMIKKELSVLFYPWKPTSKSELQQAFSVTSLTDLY

Saccharomyces cerevisiae = assay: Inhibition of yeast alpha-glucosidase at 1000 uM by spectrophotometry
[9] = system: maltase-glucoamylase (Rattus norvegicus); assay: Inhibition of rat intestinal maltase at 1000 uM by spectrophotometry
Rattus norvegicus [10] = species on record: Rattus norvegicus; assay: Inhibition of rat epididymis alpha-mannosidase at 1000 uM by spectrophotometry; how it was run: as §2
[11] = molecular target: T4, Tissue alpha-L-fucosidase (Bos taurus) (UniProt Q2KIM0); assay: Inhibition of bovine epididymis alpha-L-fucosidase at 1000 uM by spectrophotometry; how it was run: as §3
T4 sequence (whole entry): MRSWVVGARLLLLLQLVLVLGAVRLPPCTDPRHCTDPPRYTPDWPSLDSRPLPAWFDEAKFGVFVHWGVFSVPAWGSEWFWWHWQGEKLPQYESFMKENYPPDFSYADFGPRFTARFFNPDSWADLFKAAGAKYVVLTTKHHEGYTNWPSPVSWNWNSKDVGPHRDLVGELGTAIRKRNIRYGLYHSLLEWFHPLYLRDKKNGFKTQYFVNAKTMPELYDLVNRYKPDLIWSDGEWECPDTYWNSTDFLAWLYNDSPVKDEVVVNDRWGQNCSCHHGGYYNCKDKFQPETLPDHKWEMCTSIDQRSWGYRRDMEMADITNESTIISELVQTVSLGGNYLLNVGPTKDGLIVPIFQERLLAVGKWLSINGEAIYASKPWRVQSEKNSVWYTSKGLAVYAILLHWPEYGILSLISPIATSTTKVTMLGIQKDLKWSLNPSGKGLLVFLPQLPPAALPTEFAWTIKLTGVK

[12] = Inhibition of rice alpha-glucosidase by spectrophotometry; parameters: species or system Oryza sativa
Beta-mannosidase = molecular target: T5, Beta-mannosidase (Rattus norvegicus, UniProt Q4FZV0); assay: Inhibition of rat epididymis beta-mannosidase by spectrophotometry; how it was run: as §2
T5 sequence (Q4FZV0 whole entry): T3 sequence (whole entry)

Beta-galactosidase = molecular target: T6, Beta-galactosidase (Bos taurus, UniProt Q58D55); assay: Inhibition of bovine liver beta-galactosidase by spectrophotometry; how it was run: as §1
T6 sequence (Q58D55 whole entry): T2 sequence (whole entry)

Prunus dulcis = assay: Inhibition of almond beta-glucosidase at 1000 uM by spectrophotometry

Alpha-galactosidase (Coffea arabica), sequence (Q42656 16-378 limits assumed): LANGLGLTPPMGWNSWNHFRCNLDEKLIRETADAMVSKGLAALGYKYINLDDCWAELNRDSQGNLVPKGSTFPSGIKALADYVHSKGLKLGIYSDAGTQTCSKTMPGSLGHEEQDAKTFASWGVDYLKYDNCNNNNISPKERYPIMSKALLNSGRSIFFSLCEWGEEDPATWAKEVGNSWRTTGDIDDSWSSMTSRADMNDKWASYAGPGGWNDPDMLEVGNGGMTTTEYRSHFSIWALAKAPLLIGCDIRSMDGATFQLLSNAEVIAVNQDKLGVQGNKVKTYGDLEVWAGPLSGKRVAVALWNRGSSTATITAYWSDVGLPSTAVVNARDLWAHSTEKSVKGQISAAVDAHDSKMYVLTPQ

Structure (SMILES)	IC50 [1]	IC50 [2]	inhibition [3]	inhibition (Rattus norvegicus [4])	IC50 [6]	inhibition [7]	inhibition (Penicillium decumbens)	inhibition [9]	inhibition (Rattus norvegicus [10])	inhibition [11]	other results
OC[C@@H]1[C@@H](O)[C@H](O)[C@H]2[C@H](O)CCN21	–	95 µM	–	–	–	–	–	–	–	–	–
OC[C@H]1N[C@H](C(O)CCC[C@@H]2CCC[C@]3(CCCCO3)O2)[C@@H](O)[C@@H]1O (stereo partly drawn)	0.01 µM	–	–	–	–	–	–	–	–	–	–
CC(O)CC[C@@H]1CC[C@@H]2[C@@H](O)[C@H](O)[C@@H](CO)N12 (stereo partly drawn)	49 µM	–	< 50%	< 50%	136 µM	< 50%	< 50%	< 50%	< 50%	< 50%	inhibition (Oryza sativa): < 50%; inhibition [5]: < 50%; inhibition [8]: < 50%; inhibition (Saccharomyces cerevisiae): < 50%
CC(O)[C@@H](O)[C@H]1N[C@H](CO)[C@@H](O)[C@@H]1O (stereo partly drawn)	120 µM	630 µM	< 50%	< 50%	20 µM	< 50%	< 50%	< 50%	< 50%	< 50%	IC50 [12]: 650 µM; IC50 (Beta-mannosidase): 150 µM; IC50 (Beta-galactosidase): 130 µM
CC(O)CC[C@@H]1C[C@@H](O)[C@@H]2[C@@H](O)[C@H](O)[C@@H](CO)N12 (stereo partly drawn)	–	6.6 µM	< 50%	< 50%	200 µM	< 50%	< 50%	< 50%	< 50%	< 50%	inhibition (Oryza sativa): < 50%; inhibition (Prunus dulcis): < 50%; inhibition [8]: < 50%; IC50 (Beta-galactosidase): 320 µM

Further lines, with some results ahead:

IC50 [1]	Structure (SMILES)	IC50 [2]	inhibition [3]	inhibition (Rattus norvegicus [4])	IC50 [6]	inhibition [7]	inhibition (Penicillium decumbens)	inhibition [9]	inhibition (Rattus norvegicus [10])	inhibition [11]	other results
0.01 µM	O=C(CCCO)CCCCCCCC[C@@H](O)[C@H]1N[C@H](CO)[C@@H](O)[C@@H]1O	–	–	–	–	–	–	–	–	–	–
0.01 µM	O=C(CCCCCCCC[C@@H](O)[C@H]1N[C@H](CO)[C@@H](O)[C@@H]1O)CCCO[C@@H]1O[C@H](CO)[C@@H](O)[C@H](O)[C@H]1O	–	–	–	–	–	–	–	–	–	–
